Data as given in ChEMBL document CHEMBL1165902, “Synthesis and antiproliferative activity of oxazinocarbazole and N,N-bis(carbazolylmethyl)amine derivatives” (Eur J Med Chem, 2010).

What was measured:
[1] = tested on: Caco-2; experiment: Antiproliferative activity against human Caco-2 cells at 100 uM after 72 hrs by WST1 assay; format: functional
Procedure, shortened: (§1)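 Cells were exposed to compound for 72 h at 37 °C in RPMI 1640 with 10% FCS. Densities (cells/mL) were CEM 0.2×10^6, Jurkat 0.6×10^6, Raji 0.4×10^6, MCF-7 and Caco-2 0.2×10^6. WST-1 was then added for 4 h and absorbance read at 492 nm. Living cells are given as % of untreated-control OD (100 = no activity), with 0.1% DMSO vehicle controls and etoposide as positive control.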

[2] = tested on: Jurkat; experiment: Antiproliferative activity against human Jurkat cells at 100 uM after 72 hrs by WST1 assay; format: functional; procedure, shortened: as §1
[3] = tested on: MCF7; experiment: Antiproliferative activity against human MCF7 cells at 100 uM after 72 hrs by WST1 assay; format: functional; procedure, shortened: as §1
[4] = tested on: MCF7; experiment: Antiproliferative activity against human MCF7 cells after 72 hrs by WST1 assay; format: functional, cell-based; settings: MCF7, 72 h
Procedure, shortened: (§2)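 Seeding densities (cells/mL) were CEM 0.2×10^6, Jurkat 0.6×10^6, Raji 0.4×10^6, MCF-7 0.2×10^6 and Caco-2 0.2×10^6, in RPMI 1640 with 10% FCS, non-essential amino acids, pyruvate, glutamine and gentamicin. Cells were exposed to 12.5–100 µM (DMSO stocks, 0.1% DMSO controls) for 72 h at 37 °C. WST-1 was added for 4 h and read at 492 nm. IC50 is for 50% growth inhibition.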

[5] = tested on: Caco-2; experiment: Antiproliferative activity against human Caco-2 cells after 72 hrs by WST1 assay; format: functional, cell-based; settings: Caco-2, 72 h; procedure, shortened: as §2
[6] = tested on: CCRF-CEM; experiment: Antiproliferative activity against human CEM cells after 72 hrs by WST1 assay; format: functional, cell-based; procedure, shortened: as §2
[7] = tested on: Raji; experiment: Antiproliferative activity against human Raji cells at 100 uM after 72 hrs by WST1 assay; format: functional; procedure, shortened: as §1
[8] = tested on: CCRF-CEM; experiment: Antiproliferative activity against human CEM cells after at 100 uM 72 hrs by WST1 assay; format: functional; procedure, shortened: as §1
[9] = tested on: Raji; experiment: Antiproliferative activity against human Raji cells after 72 hrs by WST1 assay; format: functional, cell-based; procedure, shortened: as §2
[10] = tested on: Jurkat; experiment: Antiproliferative activity against human Jurkat cells after 72 hrs by WST1 assay; format: functional, cell-based; procedure, shortened: as §2

Row | Structure (SMILES) | Activity [1] [%] | Activity [2] [%] | Activity [3] [%] | IC50 [4] [µM] | IC50 [5] [µM] | IC50 [6] [µM] | Activity [7] [%] | Activity [8] [%] | IC50 [9] [µM] | IC50 [10] [µM]
1 | Cc1ccc(CN2COc3cc4c(cc3C2)c2ccccc2n4C)cc1 | 6.5 | 2.5 | 27.5 | 75 | 57.4 | 68.8 | 27 | 1 | 72.8 | 71.1
2 | Cn1c2ccccc2c2cc3c(cc21)OCN(Cc1nc2ccccc2s1)C3 | 51 | 17 | 79 |  |  |  | 78 | 34 |  | 
3 | C=CCN1COc2c(ccc3c2c2ccccc2n3CC)C1 | 34 | 6.5 | 10 |  | 25.2 | 44 | 4.5 | 4 | 43.6 | 75
4 | CC(C)=CCn1c2ccccc2c2c3c(ccc21)CN(Cc1ccc(C)cc1)CO3 | 48.5 | 13.5 | 41.5 |  |  |  | 11 | 11.5 |  | 
5 | CCn1c2ccccc2c2c3c(ccc21)CN(C(C)c1ccccc1)CO3 (centres undefined) | 59 |  | 86.5 |  |  |  |  | 21 |  | 
6 | CCn1c2ccccc2c2c3c(ccc21)CN(Cc1ccccn1)CO3 | 16 | 82 | 52 |  |  |  | 100 | 23 |  | 
7 | C=CCn1c2ccccc2c2c(O)c(CN(Cc3ccccn3)Cc3ccc4c(c3O)c3ccccc3n4CC=C)ccc21 | 94 | 92 | 94.5 |  |  |  | 95.5 | 78.5 |  | 
8 | CC(c1ccccc1)N1COc2ccc3c4ccccc4n(C)c3c2C1 (centres undefined) | 5 | 0.5 | 0 |  |  |  | 19.5 | 0.5 |  | 
9 | C=CCn1c2ccccc2c2c3c(ccc21)CN(c1ccccc1)CO3 | 54.5 | 13.5 | 83 |  |  |  | 49.5 | 17 |  | 
10 | Cn1c2ccccc2c2ccc3c(c21)CN(Cc1ccccc1)CO3 | 6 | 5.5 | 60.5 | 72.1 | 62.5 | 70.8 | 31.5 | 1.5 | 75 | 74.2
11 | C=CCN1COc2ccc3c4ccccc4n(C)c3c2C1 | 5 | 2 | 62 |  |  |  | 60.5 | 1.5 |  | 
12 | C=CCn1c2ccccc2c2c3c(ccc21)CN(Cc1ccccn1)CO3 | 55.5 | 12.5 | 47.5 |  |  |  | 31.5 | 14.5 |  | 
13 | Cn1c2ccccc2c2cc(CN(Cc3ccccn3)Cc3cc4c5ccccc5n(C)c4cc3O)c(O)cc21 | 10.5 | 8.5 | 24.5 |  |  |  | 70 | 9 |  | 
14 | C=CCN1COc2c(ccc3c2c2ccccc2n3CC=C)C1 | 12 | 2.5 | 43 |  |  |  | 19.5 | 2 |  | 
15 | CC(C)=CCn1c2ccccc2c2c3c(ccc21)CN(Cc1ccccc1)CO3 | 53 | 7.5 | 27.5 | 75 | 75 | 37.6 | 7 | 5.5 | 39.3 | 55.5
16 | Cn1c2ccccc2c2c(O)c(CN(Cc3ccccn3)Cc3ccc4c(c3O)c3ccccc3n4C)ccc21 | 54 | 72 | 98.5 |  |  |  | 100 | 87.5 |  | 
17 | CCn1c2ccccc2c2c3c(ccc21)CN(Cc1ccccc1)CO3 | 46 |  | 64 |  |  |  |  | 31.5 |  | 
18 | Cc1ccc(CN2COc3ccc4c5ccccc5n(C)c4c3C2)cc1 | 3 | 1.5 | 1.5 |  |  |  | 12 | 1 |  | 

Row | Structure (SMILES) | Activity [1] [%] | Activity [2] [%] | Activity [3] [%] | IC50 [4] [µM] | IC50 [5] [µM] | IC50 [6] [µM] | Activity [7] [%] | Activity [8] [%] | IC50 [9] [µM] | IC50 [10] [µM]
19 | C=CCN1COc2c(ccc3c2c2ccccc2n3CC=C(C)C)C1 | 30 | 2 | 2 | 37 | 43.8 | 11.8 | 3.5 | 4 | 11.9 | 11.8
20 | Cn1c2ccccc2c2c3c(ccc21)CN(c1ccccc1)CO3 | 100 | 74.5 | 100 |  |  |  | 77 | 25 |  | 
21 | Cn1c2ccccc2c2cc3c(cc21)OCN(Cc1ccccc1)C3 | 1.5 | 1 | 3 |  |  |  | 11 | 0.5 |  | 
22 | Cc1ccc(CN2COc3c(ccc4c3c3ccccc3n4C)C2)cc1 |  |  | 42.5 |  |  |  |  | 55.5 |  | 
23 | CC(c1ccccc1)N1COc2c(ccc3c2c2ccccc2n3C)C1 (centres undefined) | 100 | 80.5 | 100 |  |  |  | 84 | 40 |  | 
24 | C=CCN1COc2cc3c(cc2C1)c1ccccc1n3C | 2.5 | 1.5 | 1.5 | 62.6 | 32.1 | 50.1 | 10.5 | 1.5 | 56.2 | 50
25 | C=CCN1COc2c(ccc3c2c2ccccc2n3C)C1 | 5 | 8.5 | 35 |  | 32.1 | 35.7 | 9.5 | 4.5 | 43.6 | 69
26 | C=CCn1c2ccccc2c2c3c(ccc21)CN(Cc1ccccc1)CO3 | 56.5 | 67 | 55.5 |  |  |  | 100 | 5.5 |  | 
27 | CC(c1ccccc1)N1COc2cc3c(cc2C1)c1ccccc1n3C (centres undefined) | 2 | 1 | 0 | 62.5 | 37.7 | 25.2 | 18.5 | 0.5 | 57.9 | 37.3
28 | Cn1c2ccccc2c2c3c(ccc21)CN(Cc1ccccc1)CO3 | 100 | 87 | 87 |  |  |  | 80 | 10 |  | 
29 | CC(C)=CCn1c2ccccc2c2c(O)c(CN(Cc3ccccn3)Cc3ccc4c(c3O)c3ccccc3n4CC=C(C)C)ccc21 | 100 | 100 | 100 |  |  |  | 100 | 100 |  | 
30 | CCn1c2ccccc2c2c(O)c(CN(Cc3ccccn3)Cc3ccc4c(c3O)c3ccccc3n4CC)ccc21 | 35.5 | 97.5 | 89 |  |  |  | 100 | 53 |  | 
31 | CC(C)=CCn1c2ccccc2c2c3c(ccc21)CN(c1ccccc1)CO3 | 60 | 7.5 | 49 |  |  |  | 17 | 10.5 |  | 
32 | Cn1c2ccccc2c2ccc3c(c21)CN(Cc1ccccn1)CO3 | 7 | 2 | 1.5 |  | 68.8 | 74.3 | 23 | 1 |  | 75
33 | Cn1c2ccccc2c2cc3c(cc21)OCN(Cc1ccccn1)C3 | 7.5 | 3.5 | 5 | 56.4 | 43.7 | 16.5 | 38 | 1.5 | 12.1 | 11.5
34 | C=CCn1c2ccccc2c2c3c(ccc21)CN(Cc1ccc(C)cc1)CO3 | 54.5 | 3.5 | 66 |  |  |  | 9.5 | 9 |  | 
35 | CCn1c2ccccc2c2c3c(ccc21)CN(c1ccccc1)CO3 | 100 | 55 | 100 |  |  |  | 84 | 58.5 |  | 
36 | CCn1c2ccccc2c2c3c(ccc21)CN(Cc1ccc(C)cc1)CO3 | 93 | 49.5 | 85.5 |  |  |  | 31.5 | 15 |  | 
